Active and inactive are the calls of the source.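 How the source made its calls: active means growth inhibition above 25% in both replicates, a cutoff set 3 SD above the mean; inconclusive means above 25% in only one replicate; inactive means the rest.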
Assay: OD615 S. cerevisiae growth inhibition, permissive medium, pilot counter-assay, permissive growth control for S. cerevisiae lifespan shortening project (AID 705)
Conditions: OD615, 24 h, at 10 µM, stronger effect = higher value
How it was run: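 System: Engineered DeaD yeast | Buffer or medium: SC raffinose/galactose permissive medium | Doses: 10 µM single dose, 0.25% DMSO | Times: 24 h exposure, 30 °C | Measured by: OD615 turbidity read | Read-out: Yeast growth inhibition indicated by reduced 24 h OD615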
For COC(=O)c1ccsc1NC(=O)C1=COCCO1, the growth inhibition was -9% (inactive). In the case of CC(=O)Oc1c(Cl)c(N2CCOCC2)c(OC(C)=O)c2ccccc12, the growth inhibition was -22.8% (inactive). With Cc1ccc2nc(N3CCOCC3)c3nncn3c2c1 the growth inhibition was -6.37% (inactive). With CC(C)n1c(C(O)c2ccccc2)nc2ccccc21 (stereo not given) the growth inhibition was -5.87% (inactive). With C=CCNC(=O)c1cnc2n(c1=O)CCS2 the growth inhibition was 5.17% (inactive). In the case of COc1ccc(-c2nnc3ccc(SCC(=O)N4CCCC4)nn23)cc1, the growth inhibition was 3.94% (inactive). With Cn1c(Cn2c(=O)sc3ccccc32)nnc1SCC(=O)NCCc1ccccc1 the growth inhibition was -10% (inactive). For CC(C)OCCCNC(=O)c1cc2c(=O)n(C)c3ccccc3c2n1C, the growth inhibition was 0.55% (inactive). In the case of Cc1cc(-n2nc(C)cc2C)nc(NS(=O)(=O)c2ccccc2)n1, the growth inhibition was -11.4% (inactive). With COC(=O)c1ccc(C2C(C(=O)Nc3ccc(C)cc3C)=C(C)Nc3ncnn32)cc1 (stereo not given) the growth inhibition was 2.06% (inactive). With O=C(CC1NCCNC1=O)OCCCc1ccccc1 (stereo not given) the growth inhibition was -0.955% (inactive). In the case of CCOC(=O)Nc1ccc2c(c1)N(C(=O)N(CC)CC)c1ccccc1CC2, the growth inhibition was -8.36% (inactive). In the case of O=C(CSc1nnc2sc3ccccc3n12)NCc1ccc2c(c1)OCO2, the growth inhibition was 1.77% (inactive). With Cc1nc2sc(C(c3ccc(C(C)C)cc3)N3CCN(CCO)CC3)c(O)n2n1 (stereo not given) the growth inhibition was -9.91% (inactive). For CCOC(=O)c1ccc(NC(=O)CCC(=O)OC)cc1, the growth inhibition was 5.7% (inactive). With CC(=NCCc1ccccc1)C1=C(O)CSC1=O the growth inhibition was -3.27% (inactive). For COC(=O)CN1C(=O)C(O)(CC(=O)c2ccc(Br)cc2)c2ccccc21 (stereo not given), the growth inhibition was 5.54% (inactive). For Cn1c(=O)c2c(SCC(=O)NCc3ccco3)nc(CC(C)(C)C)nc2n(C)c1=O, the growth inhibition was -3.79% (inactive). With CCn1c(C2CC(=O)N(c3cc(C)cc(C)c3)C2)nc2ccccc21 (stereo not given) the growth inhibition was -6.28% (inactive). For CCN(CC)CCCN1C(=O)C(O)=C(C(=O)c2ccc(C)o2)C1c1cccs1 (stereo not given), the growth inhibition was 0.37% (inactive). With CCN(CC)S(=O)(=O)c1ccc(S(=O)(=O)N2CCN(CCC#N)CC2)cc1 the growth inhibition was -8.46% (inactive). For CN(Cc1ccccc1)S(=O)(=O)c1ccc2[nH]c(=O)oc2c1, the growth inhibition was -17.3% (inactive). With Cc1c(C(=O)NCc2ccc3c(c2)OCO3)sc2nc(-c3ccccc3)cn12 the growth inhibition was 5.98% (inactive). In the case of CC(=O)c1ccc(C(=O)Nc2ccc(N3CCOCC3)cc2)cc1, the growth inhibition was -0.45% (inactive). For C=CCn1c(CSc2nc3ccccc3s2)nnc1SCC(=O)OCC, the growth inhibition was -1.57% (inactive). For Cn1c(=O)[nH]c(=O)c2c1nc(NC1CCCCC1)n2CCO, the growth inhibition was -16.7% (inactive). In the case of Cc1cc(NC(=O)NC2(C(F)(F)F)Oc3ccc(Cl)cc3O2)no1 (stereo not given), the growth inhibition was -3.33% (inactive). With O=C(CCc1nc2ccccc2[nH]1)N1CCN(C(=O)c2ccco2)CC1 the growth inhibition was -9.21% (inactive). With COc1ccccc1-c1coc2cc(O)cc(O)c2c1=O the growth inhibition was 3.81% (inactive). In the case of Cn1c(=O)c2c(SCC(=O)N3CCN(c4ccccc4)CC3)nc(C3CC3)nc2n(C)c1=O, the growth inhibition was 10.6% (inactive). In the case of CCC(C)NC(=O)c1cnc2n(c1=O)CCS2 (stereo not given), the growth inhibition was 0.08% (inactive). In the case of Cc1cccc(CSc2nnc(Cn3c(=O)sc4ccccc43)n2C)c1, the growth inhibition was -2.34% (inactive). In the case of COC(=O)NCC(c1cccnc1)N1CCN(c2ccccc2F)CC1 (stereo not given), the growth inhibition was -5.28% (inactive). In the case of COCCn1c(=O)[nH]c2cc(C(=O)NC3CCCCCC3)ccc2c1=O, the growth inhibition was -17.4% (inactive). For O=C(c1ccc2nc(N3CCOCC3)sc2c1)N1CCN(C(=O)c2ccco2)CC1, the growth inhibition was -4.29% (inactive). In the case of COc1ccc(CCNC(=O)c2cc3ccccn3n2)c(OC)c1OC, the growth inhibition was -3.78% (inactive). In the case of Cc1nc2ccc(S(=O)(=O)NC(C(=O)NCc3ccco3)C(C)C)cc2s1 (stereo not given), the growth inhibition was -6.93% (inactive). For CCOC(=O)c1c(C)oc2cc(Br)c(OC(C)C(=O)OCC)cc12 (stereo not given), the growth inhibition was -10.4% (inactive). For Cc1cc(SCC(=O)c2ccccc2)n2nc(C)nc2n1, the growth inhibition was -12.2% (inactive). With COc1ccccc1NC(=O)CSc1nc2ncccc2[nH]1 the growth inhibition was -4.5% (inactive).

Source: PubChem BioAssay
